# Test results published in ChEMBL document CHEMBL5233208, “Optimization of P2Y12 Antagonist Ethyl 6-(4-((Benzylsulfonyl)carbamoyl)piperidin-1-yl)-5-cyano-2-methylnicotinate (AZD1283) Led to the Discovery of an Oral Antiplatelet Agent with Improved Druglike Properties” (J Med Chem, 2019).
# The source made the active and inactive calls. No cut-off for these calls is given here.
# Assays:
# [1] = organism: Homo sapiens; test: Antiplatelet activity in human platelet-rich plasma assessed as inhibition of ADP-induced platelet aggregation by aggregometry; assay type: functional
# How it was run: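 Human PRP from healthy donors free of aspirin/NSAIDs for at least two weeks, drawn into ACD; PRP spun at 300 g for 10 min, PPP at 2000 g. Compound in 0.5% DMSO preincubated 2 min at 37 °C with stirring (900 rpm). Aggregation induced by 10 μM ADP (final) and followed optically for 5 min.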
# [2] = Cmax in Sprague-Dawley rat at 5 mg/kg,po measured up to 24 hrs by LC-MS/MS analysis; assay type: ADME, organism-based; design: time < 24 hrs, dose 5 mg/kg, route po; conditions: in vivo
# [3] = Half life in Sprague-Dawley rat at 5 mg/kg,po measured up to 24 hrs by LC-MS/MS analysis; assay type: ADME, organism-based; conditions: in vivo
# [4] = Tmax in Sprague-Dawley rat at 5 mg/kg,po measured up to 24 hrs by LC-MS/MS analysis; assay type: ADME, organism-based; conditions: in vivo
# [5] = AUC (0 to infinity) in Sprague-Dawley rat at 5 mg/kg,po measured up to 24 hrs by LC-MS/MS analysis; assay type: ADME, organism-based; design: time < 24 hrs, dose 5 mg/kg, route po; conditions: in vivo
# [6] = MRT in Sprague-Dawley rat at 5 mg/kg,po measured up to 24 hrs by LC-MS/MS analysis; assay type: ADME, organism-based; conditions: in vivo
# [7] = test system: Rattus norvegicus; test: Antithrombotic activity in anesthetized Wistar rat model of tail-bleeding assessed as increase in bleeding time po administered as single dose measured at 1.5 hrs post dose; assay type: functional
# How it was run: (§1)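 Male rats (250–300 g, n = 10 per dose) acclimatized at least 7 days, then dosed by oral gavage. At 1.5 h, anesthetized with 2% pentobarbital i.p. at 50 mg/kg. Tail transected 4 mm from the tip and immersed in saline at 37 °C; bleeding ended when no blood appeared for 30 s. Bleeding time and blood loss weight recorded as mean ± SEM.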
# [8] = test system: Rattus norvegicus; test: Antithrombotic activity in anesthetized Wistar rat model of FeCL3-induced carotid artery thrombosis assessed as reduction in thrombus weight po administered as single dose measured at 1.5 hrs post dose; assay type: functional
# How it was run: (§2)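 Compounds in 0.5% CMC-Na given to Wistar rats as a single oral gavage dose (10 mL/kg). Rats anesthetized with 2% pentobarbital i.p. at 50 mg/kg and kept on a heating pad. At 1.5 h post-dose, filter paper soaked in 20% FeCl3 applied to the isolated left carotid artery for 10 min; thrombus weight recorded. Mean ± SEM, n = 10.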
# [9] = test system: Rattus norvegicus; test: Antithrombotic activity in anesthetized Wistar rat model of tail-bleeding assessed as increase in bleeding weight at […], po administered as single dose measured at 1.5 hrs post dose; assay type: functional
# [10] = test system: Rattus norvegicus; test: Antithrombotic activity in anesthetized Wistar rat model of tail-bleeding assessed as increase in bleeding weight at 5 mg/kg, po administered as single dose measured at 1.5 hrs post dose; assay type: functional; how it was run: as §1
# [11] = test system: Rattus norvegicus; test: Antithrombotic activity in anesthetized Wistar rat model of tail-bleeding assessed as increase in bleeding weight at 10 mg/kg, po administered as single dose measured at 1.5 hrs post dose; assay type: functional; how it was run: as §1
# [12] = test system: Rattus norvegicus; test: Antithrombotic activity in anesthetized Wistar rat model of tail-bleeding assessed as increase in bleeding weight at 20 mg/kg, po administered as single dose measured at 1.5 hrs post dose; assay type: functional; how it was run: as §1
# [13] = Metabolic stability in rat liver microsomes assessed as half life at […] measured up to 60 mins in presence of NADPH regeneration system by LC-MS/MS analysis; assay type: ADME, Microsome
# [14] = Metabolic stability in dog liver microsomes assessed as half life at […] measured up to 60 mins in presence of NADPH regeneration system by LC-MS/MS analysis; assay type: ADME, Canis lupus familiaris, Microsome
# [15] = Metabolic stability in human liver microsomes assessed as half life at […] measured up to 60 mins in presence of NADPH regeneration system by LC-MS/MS analysis; assay type: ADME, Microsome
# [16] = biological target: T1, Cytochrome P450 1A2 (Homo sapiens, UniProt P05177); test: Inhibition of CYP1A2 in human liver microsomes using phenacetin as substrate preincubated for 10 mins followed by NADPH addition and measured after 15 mins by LC-MS/MS analysis
# T1 sequence (P05177 whole entry): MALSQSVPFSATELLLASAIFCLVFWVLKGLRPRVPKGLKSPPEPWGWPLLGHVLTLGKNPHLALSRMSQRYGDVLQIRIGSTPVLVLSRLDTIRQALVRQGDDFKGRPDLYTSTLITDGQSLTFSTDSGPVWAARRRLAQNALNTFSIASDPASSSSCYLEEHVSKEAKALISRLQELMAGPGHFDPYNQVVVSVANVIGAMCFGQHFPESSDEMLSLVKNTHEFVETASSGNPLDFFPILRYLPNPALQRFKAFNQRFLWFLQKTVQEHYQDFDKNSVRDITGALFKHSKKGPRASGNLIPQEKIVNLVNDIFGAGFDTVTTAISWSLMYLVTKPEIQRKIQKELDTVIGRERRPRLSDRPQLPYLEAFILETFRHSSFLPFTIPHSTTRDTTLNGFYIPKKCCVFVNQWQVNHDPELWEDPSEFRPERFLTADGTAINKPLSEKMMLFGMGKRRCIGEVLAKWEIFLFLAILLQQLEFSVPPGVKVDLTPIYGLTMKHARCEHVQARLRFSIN
# [17] = biological target: Cytochrome P450 2C9 (Homo sapiens, UniProt P11712); test: Inhibition of CYP2C9 in human liver microsomes using tolbutamide as substrate preincubated for 10 mins followed by NADPH addition and measured after 15 mins by LC-MS/MS analysis
# [18] = biological target: Cytochrome P450 2C19 (Homo sapiens, UniProt P33261); test: Inhibition of CYP2C19 in human liver microsomes using S-mephenytoin as substrate preincubated for 10 mins followed by NADPH addition and measured after 15 mins by LC-MS/MS analysis
# [19] = biological target: Cytochrome P450 2D6 (Homo sapiens, UniProt P10635); test: Inhibition of CYP2D6 in human liver microsomes using dextromethorphan as substrate preincubated for 10 mins followed by NADPH addition and measured after 15 mins by LC-MS/MS analysis
# [20] = biological target: T2, Cytochrome P450 3A4 (Homo sapiens, UniProt P08684); test: Inhibition of CYP3A4 in human liver microsomes using Midazolam as substrate preincubated for 10 mins followed by NADPH addition and measured after 15 mins by LC-MS/MS analysis
# [21] = biological target: T2, Cytochrome P450 3A4; test: Inhibition of CYP3A4 in human liver microsomes using testosterone as substrate preincubated for 10 mins followed by NADPH addition and measured after 15 mins by LC-MS/MS analysis
# [22] = Metabolic stability in rat liver microsomes assessed as intrinsic clearance at 0.1 µM measured up to 60 mins in presence of NADPH regeneration system by LC-MS/MS analysis; conditions: 1 h
# [23] = Metabolic stability in dog liver microsomes assessed as intrinsic clearance at 0.1 µM measured up to 60 mins in presence of NADPH regeneration system by LC-MS/MS analysis; conditions: 1 h
# [24] = Metabolic stability in human liver microsomes assessed as intrinsic clearance at 0.1 µM measured up to 60 mins in presence of NADPH regeneration system by LC-MS/MS analysis; conditions: 1 h
# [25] = test system: Rattus norvegicus; test: Antithrombotic activity in anesthetized Wistar rat model of FeCL3-induced carotid artery thrombosis assessed as reduction in thrombus weight at 10 mg/kg, po administered as single dose measured at 1.5 hrs post dose; assay type: functional, organism-based; how it was run: as §2
# T2 sequence (P08684 whole entry): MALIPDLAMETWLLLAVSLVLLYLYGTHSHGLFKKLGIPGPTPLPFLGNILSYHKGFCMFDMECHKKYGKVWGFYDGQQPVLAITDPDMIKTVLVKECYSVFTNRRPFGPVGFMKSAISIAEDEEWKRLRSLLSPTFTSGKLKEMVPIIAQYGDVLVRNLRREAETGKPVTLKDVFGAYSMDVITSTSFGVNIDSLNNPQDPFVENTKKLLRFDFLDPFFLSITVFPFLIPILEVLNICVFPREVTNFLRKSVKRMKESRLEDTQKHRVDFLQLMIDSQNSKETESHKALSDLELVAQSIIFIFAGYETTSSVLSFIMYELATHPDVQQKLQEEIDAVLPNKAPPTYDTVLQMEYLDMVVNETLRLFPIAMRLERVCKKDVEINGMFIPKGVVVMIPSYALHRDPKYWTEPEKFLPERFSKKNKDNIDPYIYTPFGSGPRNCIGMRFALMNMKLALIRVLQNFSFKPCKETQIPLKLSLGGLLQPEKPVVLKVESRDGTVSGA
# Cytochrome P450 2C9, sequence (P11712 whole entry): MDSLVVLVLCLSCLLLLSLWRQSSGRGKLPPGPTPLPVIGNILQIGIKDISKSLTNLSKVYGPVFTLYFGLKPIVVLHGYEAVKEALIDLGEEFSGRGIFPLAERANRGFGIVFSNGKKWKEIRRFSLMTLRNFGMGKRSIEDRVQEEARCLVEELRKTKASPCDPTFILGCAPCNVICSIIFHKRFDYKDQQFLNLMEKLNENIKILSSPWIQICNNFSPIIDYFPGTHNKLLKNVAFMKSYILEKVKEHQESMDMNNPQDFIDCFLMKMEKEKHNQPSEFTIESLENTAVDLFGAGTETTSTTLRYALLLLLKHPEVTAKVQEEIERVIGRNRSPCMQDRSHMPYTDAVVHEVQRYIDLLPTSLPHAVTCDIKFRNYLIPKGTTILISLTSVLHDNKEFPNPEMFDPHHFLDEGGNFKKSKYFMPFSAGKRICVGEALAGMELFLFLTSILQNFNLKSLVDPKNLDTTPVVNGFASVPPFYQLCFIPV
# Cytochrome P450 2D6, sequence (P10635 whole entry): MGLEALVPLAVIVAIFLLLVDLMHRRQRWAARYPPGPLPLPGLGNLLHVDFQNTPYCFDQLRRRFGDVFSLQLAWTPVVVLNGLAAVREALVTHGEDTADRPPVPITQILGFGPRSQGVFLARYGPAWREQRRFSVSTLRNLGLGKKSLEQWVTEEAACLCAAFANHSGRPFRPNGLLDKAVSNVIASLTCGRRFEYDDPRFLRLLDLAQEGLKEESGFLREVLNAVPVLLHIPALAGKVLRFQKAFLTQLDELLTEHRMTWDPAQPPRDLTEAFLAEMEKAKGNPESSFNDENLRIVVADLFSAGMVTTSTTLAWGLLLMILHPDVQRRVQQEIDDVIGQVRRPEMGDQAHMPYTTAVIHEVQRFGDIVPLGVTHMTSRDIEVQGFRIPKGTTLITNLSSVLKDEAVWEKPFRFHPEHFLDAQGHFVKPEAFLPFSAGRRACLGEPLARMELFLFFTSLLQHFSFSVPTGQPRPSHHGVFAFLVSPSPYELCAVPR
# Cytochrome P450 2C19, sequence (P33261 whole entry): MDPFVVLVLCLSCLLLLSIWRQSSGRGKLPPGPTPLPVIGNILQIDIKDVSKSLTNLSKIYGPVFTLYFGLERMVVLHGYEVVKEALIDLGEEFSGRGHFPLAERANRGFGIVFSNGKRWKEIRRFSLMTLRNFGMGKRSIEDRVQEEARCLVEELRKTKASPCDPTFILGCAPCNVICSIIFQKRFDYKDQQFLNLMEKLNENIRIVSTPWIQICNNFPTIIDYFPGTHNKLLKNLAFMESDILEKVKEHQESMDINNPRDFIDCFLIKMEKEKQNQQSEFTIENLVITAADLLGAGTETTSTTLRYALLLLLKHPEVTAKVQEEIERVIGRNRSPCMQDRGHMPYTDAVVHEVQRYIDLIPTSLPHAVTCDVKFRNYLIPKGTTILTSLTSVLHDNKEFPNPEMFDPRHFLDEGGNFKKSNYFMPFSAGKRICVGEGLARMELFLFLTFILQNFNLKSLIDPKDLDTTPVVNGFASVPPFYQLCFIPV
compound,measurement,setting,value
Cc1ccc(CS(=O)(=O)NC(=O)C2CCN(c3nc4c(cc3C#N)C(=O)OC4)CC2)cc1,IC50,[1],4.28 µM
CC1OC(=O)c2cc(C#N)c(N3CCC(C(=O)NS(=O)(=O)c4ccc(Cl)s4)CC3)nc21 (stereo not drawn),IC50,[1],> 300 µM
N#Cc1cc2c(nc1N1CCC(C(=O)NS(=O)(=O)Cc3ccccc3)CC1)CCCC2=O,IC50,[1],117 µM
N#Cc1cc2c(nc1N1CCC(C(=O)NS(=O)(=O)Cc3ccccc3)C1)COC2=O (stereo not drawn),IC50,[1],> 300 µM
CC1(C(=O)NS(=O)(=O)Cc2ccc(Cl)cc2)CCN(c2nc3c(cc2C#N)C(=O)OC3)CC1,IC50,[1],3.01 µM
same,Cmax,[2],877 ng/mL
same,half-life,[3],1.9 h
same,Tmax,[4],0.25 h
same,AUC(0-inf),[5],1350 ng·h/mL
same,MRT,[6],2.58 h
CC1OC(=O)c2cc(C#N)c(N3CC(C(=O)NS(=O)(=O)Cc4ccccc4)C3)nc21 (stereo not drawn),IC50,[1],> 300 µM
N#Cc1cc2c(nc1N1CCC(F)(C(=O)NS(=O)(=O)c3ccc(Cl)s3)CC1)COC2=O,IC50,[1],37.1 µM
COC(=O)[C@H](c1ccccc1Cl)N1CCc2sccc2C1 [CLOPIDOGREL],ED100,[7],2.36 mg/kg
same,ED50,[8],7 mg/kg
same,Activity,[9],0.44 g
same,Activity,[10],0.7 g
same,Activity,[11],1.2 g
same,Activity,[12],1.99 g
CC1(C(=O)NS(=O)(=O)Cc2ccccc2)CCN(c2nc3c(cc2C#N)C(=O)OC3)CC1,IC50,[1],6.68 µM
N#Cc1cc2c(nc1N1CCC(C(=O)NS(=O)(=O)c3ccc(Cl)s3)CC1)COC2=O,IC50,[1],4.47 µM
same,half-life,[13],2.53 h
same,half-life,[14],2.85 h
same,half-life,[15],1.32 h
same,Cmax,[2],225 ng/mL
same,half-life,[3],2.4 h
same,Tmax,[4],0.25 h
same,AUC(0-inf),[5],417 ng·h/mL
same,MRT,[6],2.31 h
same,IC50,[16],> 50 µM
same,IC50,[17],> 50 µM
same,IC50,[18],28.5 µM
same,IC50,[19],> 50 µM
same,IC50,[20],> 50 µM
same,IC50,[21],> 50 µM
same,intrinsic clearance,[22],13.8 mL/min/g
same,intrinsic clearance,[23],12.3 mL/min/g
same,intrinsic clearance,[24],26.6 mL/min/g
CC1(C(=O)NS(=O)(=O)Cc2ccc(F)cc2F)CCN(c2nc3c(cc2C#N)C(=O)OC3)CC1,IC50,[1],8.76 µM
CC(c1ccccc1)S(=O)(=O)NC(=O)C1CCN(c2nc3c(cc2C#N)C(=O)OC3)CC1 (stereo not drawn),IC50,[1],4.16 µM
CC1(C(=O)NS(=O)(=O)Cc2ccc(F)cc2)CCN(c2nc3c(cc2C#N)C(=O)OC3)CC1,IC50,[1],35.4 µM
N#Cc1cc2c(nc1N1CCC(C(=O)NS(=O)(=O)Cc3ccccc3)CC1)COC2=O,Activity,[25],Active
same,IC50,[1],2.35 µM
same,half-life,[13],2.42 h
same,half-life,[14],1.93 h
same,half-life,[15],1.35 h
same,Cmax,[2],271 ng/mL
same,half-life,[3],1.7 h
same,Tmax,[4],0.25 h
same,AUC(0-inf),[5],384 ng·h/mL
same,MRT,[6],1.91 h
same,intrinsic clearance,[22],14.5 mL/min/g
same,intrinsic clearance,[23],18.2 mL/min/g
same,intrinsic clearance,[24],25.8 mL/min/g
N#Cc1cc2c(nc1N1CCC(C(=O)NS(=O)(=O)Cc3ccccc3)CC1)CCC(Cl)C2=O (stereo not drawn),IC50,[1],> 300 µM
N#Cc1cc2c(nc1N1CCC(C(=O)NS(=O)(=O)Cc3cc(Cl)cc(Cl)c3)CC1)COC2=O,IC50,[1],30.5 µM
N#Cc1cc2c(nc1N1CCC(F)(C(=O)NS(=O)(=O)Cc3ccccc3)CC1)COC2=O,IC50,[1],1.21 µM
same,Cmax,[2],149 ng/mL
same,half-life,[3],2.52 h
same,Tmax,[4],0.25 h
same,AUC(0-inf),[5],291 ng·h/mL
same,MRT,[6],3.83 h
CN1Cc2nc(N3CCC(C(=O)NS(=O)(=O)Cc4ccccc4)CC3)c(C#N)cc2C1=O,IC50,[1],> 300 µM
N#Cc1cc2c(nc1N1CCC(C(=O)NS(=O)(=O)Cc3ccccc3)CC1)CNC2=O,IC50,[1],> 300 µM
